According to ChEMBL document CHEMBL4396883, “Discovery of CDK5 Inhibitors through Structure-Guided Approach” (ACS Med Chem Lett, 2019):
Active and inactive are the calls of the source. The rule behind the calls is not given here.

Assays:
[1] = target: Cyclin-dependent kinase 4/cyclin D1 (Homo sapiens, UniProt P11802); assay: Inhibition of human recombinant N-terminal GST-tagged CDK4 (S4-E303 residues)/Cyclin D1 (Q4-I295 residues) expressed in sf9 cells using RB-CTF as substrate incubated for 90 mins in presence of ATP by ADP-Glo kinase assay
Chain of Cyclin-dependent kinase 4/cyclin D1 (P11802 whole entry, the tested form may be a part): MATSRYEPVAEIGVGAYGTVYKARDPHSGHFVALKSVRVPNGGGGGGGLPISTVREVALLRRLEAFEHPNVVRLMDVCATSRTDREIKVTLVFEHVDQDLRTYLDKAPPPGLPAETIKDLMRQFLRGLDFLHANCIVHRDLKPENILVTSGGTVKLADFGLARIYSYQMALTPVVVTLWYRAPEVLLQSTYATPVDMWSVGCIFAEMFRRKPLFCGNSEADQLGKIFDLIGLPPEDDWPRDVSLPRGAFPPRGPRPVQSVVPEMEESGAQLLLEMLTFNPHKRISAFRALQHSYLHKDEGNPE
Chain of Cyclin-dependent kinase 4/cyclin D1 (P24385 whole entry, further chain, the tested form may be a part): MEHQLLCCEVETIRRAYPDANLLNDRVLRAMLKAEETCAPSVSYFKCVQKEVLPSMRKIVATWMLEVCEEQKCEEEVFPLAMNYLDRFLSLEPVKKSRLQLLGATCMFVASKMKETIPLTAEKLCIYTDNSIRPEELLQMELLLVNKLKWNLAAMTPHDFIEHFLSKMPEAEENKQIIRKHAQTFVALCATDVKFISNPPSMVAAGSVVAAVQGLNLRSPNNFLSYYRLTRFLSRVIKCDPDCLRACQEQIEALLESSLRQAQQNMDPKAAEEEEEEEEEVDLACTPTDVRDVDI

[2] = target: Cyclin-dependent kinase 2/cyclin E1 (Homo sapiens, UniProt P24941); assay: Inhibition of CDK2/Cyclin E (unknown origin) incubated for 30 to 120 mins in presence of ATP by ADP-Glo kinase assay; format: protein-complex assay
[3] = system: MV4-11; assay: Cell cycle arrest in human MV4-11 cells assessed as accumulation at G2/M phase at 10 uM measured after 24 hrs by propidium iodide staining based flow cytometry relative to control; format: functional
How it was run: (§1)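 MV4-11 cells treated 24 h at 2.5 and 10 μM; cell-cycle phase distribution (sub-G1, G1, S, G2/M) by flow cytometry; at least two independent experiments, numerical data as mean value.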

[4] = system: MV4-11; assay: Cell cycle arrest in human MV4-11 cells assessed as accumulation at S phase at 10 uM measured after 24 hrs by propidium iodide staining based flow cytometry relative to control; format: functional; how it was run: as §1
[5] = target: Receptor-type tyrosine-protein kinase FLT3 (Homo sapiens, UniProt P36888, ITD); assay: Inhibition of human recombinant full length GST-fused/His-tagged FLT3 ITD mutant expressed in Sf9 cells using poly (Glu,Tyr) as substrate incubated for 80 mins in presence of ATP by ADP-Glo kinase assay
Chain of Receptor-type tyrosine-protein kinase FLT3 (P36888 whole entry, looked up, stated change not applied, the tested form may be a part): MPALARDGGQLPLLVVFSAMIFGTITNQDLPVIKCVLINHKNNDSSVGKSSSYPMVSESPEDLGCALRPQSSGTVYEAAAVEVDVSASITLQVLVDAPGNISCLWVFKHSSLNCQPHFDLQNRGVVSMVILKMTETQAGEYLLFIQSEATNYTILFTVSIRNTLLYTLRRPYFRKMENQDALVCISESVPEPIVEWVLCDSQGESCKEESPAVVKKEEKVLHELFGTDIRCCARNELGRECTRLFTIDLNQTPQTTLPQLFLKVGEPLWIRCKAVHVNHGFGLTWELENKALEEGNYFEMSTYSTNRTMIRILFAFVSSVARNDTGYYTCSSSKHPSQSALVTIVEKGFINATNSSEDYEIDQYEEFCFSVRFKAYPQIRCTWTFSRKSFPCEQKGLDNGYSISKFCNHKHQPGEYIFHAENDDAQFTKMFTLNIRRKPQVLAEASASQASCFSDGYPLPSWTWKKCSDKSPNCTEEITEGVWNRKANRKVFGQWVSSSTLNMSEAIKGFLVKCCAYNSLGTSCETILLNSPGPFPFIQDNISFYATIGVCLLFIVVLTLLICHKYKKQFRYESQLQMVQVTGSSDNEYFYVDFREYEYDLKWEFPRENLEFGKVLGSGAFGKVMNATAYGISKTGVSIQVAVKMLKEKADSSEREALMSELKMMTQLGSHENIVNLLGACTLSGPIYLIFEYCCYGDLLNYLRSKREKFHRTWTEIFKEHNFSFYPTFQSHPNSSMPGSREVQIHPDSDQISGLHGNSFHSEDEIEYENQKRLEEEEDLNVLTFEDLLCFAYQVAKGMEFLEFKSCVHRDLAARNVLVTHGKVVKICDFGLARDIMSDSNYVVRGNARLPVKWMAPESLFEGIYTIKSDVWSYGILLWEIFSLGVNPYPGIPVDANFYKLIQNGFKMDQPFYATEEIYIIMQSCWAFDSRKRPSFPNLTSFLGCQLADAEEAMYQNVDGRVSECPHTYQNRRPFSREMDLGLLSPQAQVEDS

[6] = system: MV4-11; assay: Cell cycle arrest in human MV4-11 cells assessed as accumulation at G1 phase at 10 uM measured after 24 hrs by propidium iodide staining based flow cytometry relative to control; format: functional; how it was run: as §1
[7] = system: MV4-11; assay: Cell cycle arrest in human MV4-11 cells assessed as accumulation at sub G1 phase at 10 uM measured after 24 hrs by propidium iodide staining based flow cytometry relative to control; format: functional; how it was run: as §1
[8] = target: Cyclin-dependent kinase 5 (Homo sapiens) (UniProt Q00535); assay: Inhibition of CDK5 in human MOLM13 cells assessed as increase in cleaved caspase 3 level at 5 to 10 uM measured after 24 hrs by western blot analysis; format: cell-based
Chain of Cyclin-dependent kinase 5 (Homo sapiens) (Q00535 whole entry, looked up): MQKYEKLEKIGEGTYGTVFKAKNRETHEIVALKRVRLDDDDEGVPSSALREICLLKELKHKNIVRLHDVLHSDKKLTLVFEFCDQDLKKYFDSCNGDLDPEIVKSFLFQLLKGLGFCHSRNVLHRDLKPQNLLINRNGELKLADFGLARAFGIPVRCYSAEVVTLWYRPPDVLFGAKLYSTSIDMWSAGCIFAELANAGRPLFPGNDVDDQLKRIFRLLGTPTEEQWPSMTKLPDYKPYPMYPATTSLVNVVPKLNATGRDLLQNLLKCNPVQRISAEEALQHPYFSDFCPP
How it was run: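 Cells treated for 24 h; lysates immunoblotted for pAkt (S473), pRB (S780), cyclin D1, p27KIP1, and cleaved caspase 3 and 7 (MOLM-13); at least two independent repeats.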

[9] = target: CDK7/Cyclin H/MNAT1 (Homo sapiens, UniProt P50613); assay: Inhibition of CDK7/cyclinH/MAT1 (unknown origin) using RBER-IRStide as substrate incubated for 120 mins in presence of ATP by ADP-Glo kinase assay; format: protein-complex assay
Chain of CDK7/Cyclin H/MNAT1 (P51946 whole entry): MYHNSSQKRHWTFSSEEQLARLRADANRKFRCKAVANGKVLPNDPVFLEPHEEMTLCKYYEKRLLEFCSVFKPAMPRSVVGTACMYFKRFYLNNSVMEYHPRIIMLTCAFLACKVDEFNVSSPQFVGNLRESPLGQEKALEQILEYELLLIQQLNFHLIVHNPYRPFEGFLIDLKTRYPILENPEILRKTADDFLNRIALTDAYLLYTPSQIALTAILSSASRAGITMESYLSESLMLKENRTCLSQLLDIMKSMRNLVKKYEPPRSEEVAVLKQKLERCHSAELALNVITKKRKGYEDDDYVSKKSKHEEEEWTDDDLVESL
Chain of CDK7/Cyclin H/MNAT1 (P50613 whole entry): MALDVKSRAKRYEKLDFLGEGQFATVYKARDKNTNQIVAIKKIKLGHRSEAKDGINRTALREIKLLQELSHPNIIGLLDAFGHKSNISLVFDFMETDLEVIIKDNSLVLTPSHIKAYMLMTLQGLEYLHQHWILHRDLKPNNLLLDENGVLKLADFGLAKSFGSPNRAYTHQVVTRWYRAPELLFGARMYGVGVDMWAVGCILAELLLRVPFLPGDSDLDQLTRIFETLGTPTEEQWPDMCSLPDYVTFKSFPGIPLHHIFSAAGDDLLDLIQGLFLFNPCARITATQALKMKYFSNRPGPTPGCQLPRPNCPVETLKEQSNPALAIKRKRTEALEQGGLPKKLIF
Chain of CDK7/Cyclin H/MNAT1 (P51948 whole entry, further chain): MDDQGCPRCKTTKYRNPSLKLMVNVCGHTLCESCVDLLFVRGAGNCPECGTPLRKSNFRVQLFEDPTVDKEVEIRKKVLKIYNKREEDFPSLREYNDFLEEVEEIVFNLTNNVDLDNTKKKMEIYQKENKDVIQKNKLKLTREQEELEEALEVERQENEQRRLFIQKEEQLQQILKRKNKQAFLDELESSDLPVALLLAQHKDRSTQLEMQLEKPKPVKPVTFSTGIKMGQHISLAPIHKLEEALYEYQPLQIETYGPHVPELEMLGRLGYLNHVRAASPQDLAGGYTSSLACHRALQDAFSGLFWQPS

[10] = target: CDK2/Cyclin A2 (Homo sapiens) (UniProt P24941+P20248); assay: Inhibition of recombinant full length N-terminal GST tagged human CDK2/CyclinA expressed in baculovirus infected sf9 cells using histone H1 as substrate at 10 uM measured after 30 mins in presence of ATP by ADP-Glo kinase assay relative to control
[11] = system: MV4-11; assay: Antiproliferative activity against human MV4-11 cells assessed as growth inhibition measured after 72 hrs by resazurin assay; format: functional; conditions: MV4-11, 72 h
How it was run: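 Leukemia cells exposed to compound for 72 h; viability read by resazurin reduction. GI50 (concentration giving 50% inhibition of proliferation) reported as mean ± SD of three independent experiments.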

[12] = system: MOLM-13; assay: Induction of apoptosis in human MOLM13 cells assessed as necrotic cells at 10 uM measured after 24 hrs by Annexin V-FITC/PI staining based flow cytometry relative to control; format: functional
[13] = system: MOLM-13; assay: Induction of apoptosis in human MOLM13 cells assessed as viable cells at 10 uM measured after 24 hrs by Annexin V-FITC/PI staining based flow cytometry relative to control; format: functional; conditions: MOLM-13, 24 h, read-out: Activity
[14] = organism: Homo sapiens; assay: Selectivity ratio of Ki for recombinant full length N-terminal GST tagged human CDK2/CyclinA expressed in baculovirus infected sf9 cells using histone H1 as substrate to recombinant full length N-terminal GST tagged human CDK5/p25 expressed in baculovirus infected sf9 cells using histone H1 as substrate by ADP-Glo kinase assay

Row | Ki [1] [µM] | Ki [2] [µM] | IC50 [5] [µM] | Activity [8] | Ki [9] [µM] | inhibition [10] [%] | GI50 [11] [µM] | SMILES | Activity [3] [%] | Activity [4] [%] | Activity [6] [%] | Activity [7] [%] | Activity [12] [%] | viability at 10 µM [13] [%] | Ratio Ki [14]
1 | > 5 | 1 | 1.48 | Active | > 5 | 95 | 2.55 | NS(=O)(=O)c1cccc(Nc2ncc3c(n2)CCCC3)c1 | 3.15 | 2.67 | 88.08 | 5.08 | – | – | –
2 | > 5 | > 5 | > 10 | Active | > 5 | 72 | 3.29 | Cc1cccc(Nc2ncc3c(n2)CCCC3)c1 | – | – | – | – | 0.17 | 61.8 | 4
